Test results published in ChEMBL document CHEMBL3232746, “Diamidine compounds for selective inhibition of protein arginine methyltransferase 1” (J Med Chem, 2014).
Active and inactive are the calls of the source. The rule behind the calls is not given here.

Tests used:
[1] = molecular target: T1, Protein arginine N-methyltransferase 5 (Homo sapiens, UniProt O14744); assay: Inhibition of HA-tagged recombinant PRMT5 (unknown origin) expressed in HEK293T cells using [3H]SAM and histone H4 (1 to 20) as substrate after 8 mins by P81 filter binding assay; design: species or system HEK-293T
T1 sequence (O14744 whole entry): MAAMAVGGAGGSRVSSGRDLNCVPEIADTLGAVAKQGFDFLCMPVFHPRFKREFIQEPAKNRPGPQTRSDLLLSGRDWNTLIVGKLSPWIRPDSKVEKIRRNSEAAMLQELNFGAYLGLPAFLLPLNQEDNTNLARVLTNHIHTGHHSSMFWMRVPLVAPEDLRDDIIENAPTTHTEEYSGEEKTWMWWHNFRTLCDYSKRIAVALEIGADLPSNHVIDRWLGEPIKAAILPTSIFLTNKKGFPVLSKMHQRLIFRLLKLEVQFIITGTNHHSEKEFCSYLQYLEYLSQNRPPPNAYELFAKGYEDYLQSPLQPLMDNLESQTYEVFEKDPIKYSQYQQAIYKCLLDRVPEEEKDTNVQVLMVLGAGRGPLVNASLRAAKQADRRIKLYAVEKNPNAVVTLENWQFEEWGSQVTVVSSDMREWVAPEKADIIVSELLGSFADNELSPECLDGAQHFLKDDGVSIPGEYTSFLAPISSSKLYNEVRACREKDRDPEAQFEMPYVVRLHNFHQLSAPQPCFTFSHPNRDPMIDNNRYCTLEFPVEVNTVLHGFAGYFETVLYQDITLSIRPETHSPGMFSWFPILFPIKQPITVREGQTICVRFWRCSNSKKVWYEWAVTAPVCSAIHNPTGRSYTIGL
Procedure, shortened: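 HA-PRMT5 from HEK293T co-transfected with PRMT5 and WDR77 plasmids, HA-bead purified; 0.04 μM enzyme, 0.5 μM [3H]SAM, 1 μM H4(1–20) in HEPES pH 8.0 buffer; inhibitor preincubated with enzyme and SAM 5 min before peptide start; 8 min at 30 °C; P81 disks washed in NaHCO3 pH 9.0, scintillation counted; IC50 over varied inhibitor concentrations.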

[2] = molecular target: T2, Histone-arginine methyltransferase CARM1 (Homo sapiens, UniProt Q86X55); assay: Inhibition of GST-tagged CARM1 (unknown origin) using [3H]SAM and histone H3.1 as substrate at 20 uM after 1 hr by P81 filter binding assay
T2 sequence (Q86X55 whole entry): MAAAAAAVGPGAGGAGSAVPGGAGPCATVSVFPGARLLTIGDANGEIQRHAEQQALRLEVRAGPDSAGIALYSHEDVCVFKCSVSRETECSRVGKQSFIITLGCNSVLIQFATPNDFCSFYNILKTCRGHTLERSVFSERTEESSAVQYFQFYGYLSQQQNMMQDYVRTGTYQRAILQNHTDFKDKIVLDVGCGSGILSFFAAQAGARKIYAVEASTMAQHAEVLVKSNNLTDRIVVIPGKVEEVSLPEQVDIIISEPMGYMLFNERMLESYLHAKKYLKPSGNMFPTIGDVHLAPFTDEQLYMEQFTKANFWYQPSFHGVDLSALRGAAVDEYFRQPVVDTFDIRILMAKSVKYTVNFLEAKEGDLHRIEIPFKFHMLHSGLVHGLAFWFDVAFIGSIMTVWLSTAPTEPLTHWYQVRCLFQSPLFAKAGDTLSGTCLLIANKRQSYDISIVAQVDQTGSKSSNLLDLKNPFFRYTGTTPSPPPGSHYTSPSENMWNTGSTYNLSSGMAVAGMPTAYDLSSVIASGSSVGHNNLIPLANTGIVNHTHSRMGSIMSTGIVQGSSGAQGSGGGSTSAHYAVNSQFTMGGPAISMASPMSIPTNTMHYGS

[3] = molecular target: T3, Protein arginine N-methyltransferase 1 (Homo sapiens, UniProt Q99873); assay: Inhibition of His6x-tagged recombinant PRMT1 (unknown origin) expressed in Escherichia coli BL21(DE3) using [3H]SAM and histone H4 (1 to 20) as substrate after 8 mins by P81 filter binding assay
Target sequence in this assay (Q99873 whole entry): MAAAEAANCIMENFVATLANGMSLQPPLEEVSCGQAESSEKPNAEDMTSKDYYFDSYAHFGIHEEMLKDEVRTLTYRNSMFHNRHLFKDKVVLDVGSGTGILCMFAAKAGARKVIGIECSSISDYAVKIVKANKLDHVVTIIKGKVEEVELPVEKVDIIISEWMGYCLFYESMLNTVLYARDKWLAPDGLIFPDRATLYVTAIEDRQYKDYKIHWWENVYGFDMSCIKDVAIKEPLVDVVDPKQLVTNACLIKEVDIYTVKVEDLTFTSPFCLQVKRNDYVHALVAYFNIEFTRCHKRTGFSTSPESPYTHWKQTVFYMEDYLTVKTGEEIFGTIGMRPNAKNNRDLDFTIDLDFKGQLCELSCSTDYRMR

[4] = molecular target: Protein arginine N-methyltransferase 6 (Homo sapiens, UniProt Q96LA8); assay: Inhibition of His6x-tagged PRMT6 (unknown origin) using [3H]SAM and histone H3.1 as substrate at 20 uM after 1 hr by P81 filter binding assay
Sequence of Protein arginine N-methyltransferase 6 (Q96LA8 whole entry): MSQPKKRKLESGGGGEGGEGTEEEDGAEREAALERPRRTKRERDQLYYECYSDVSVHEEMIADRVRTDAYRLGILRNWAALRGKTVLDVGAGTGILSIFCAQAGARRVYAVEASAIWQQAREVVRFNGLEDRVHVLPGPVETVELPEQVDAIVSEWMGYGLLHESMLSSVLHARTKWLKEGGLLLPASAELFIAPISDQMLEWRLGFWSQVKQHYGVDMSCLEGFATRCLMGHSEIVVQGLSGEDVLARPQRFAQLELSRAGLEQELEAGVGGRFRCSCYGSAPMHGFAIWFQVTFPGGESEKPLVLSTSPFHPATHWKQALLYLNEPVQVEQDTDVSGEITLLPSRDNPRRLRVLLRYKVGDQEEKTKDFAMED
Procedure, shortened: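 P81 filter-binding assay with 1 μM histone H3.1 as acceptor and 0.5 μM [3H]SAM in 50 mM HEPES pH 8.0, 50 mM NaCl, 1 mM EDTA, 0.5 mM DTT; enzyme, SAM and inhibitor preincubated 5 min, then substrate added; 1 h at 30 °C; methylation by scintillation counting.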

[5] = molecular target: T3, Protein arginine N-methyltransferase 1; assay: Inhibition of His6x-tagged recombinant PRMT1 (unknown origin) expressed in Escherichia coli BL21(DE3) using [3H]SAM and histone H4 (1 to 20) as substrate at 20 uM after 8 mins by P81 filter binding assay
Procedure, shortened: (§1)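 Enzyme 0.04 μM (His-PRMT1 purified on Ni-NTA, or HA-PRMT5 co-expressed with WDR77 in 293T and purified on HA beads). Assay used 0.5 μM [3H]SAM and 1 μM H4(1–20) in 50 mM HEPES pH 8.0, 50 mM NaCl, 1 mM EDTA, 0.5 mM DTT. Preincubation 5 min at room temperature, then 8 min at 30 °C. P81 filter binding with scintillation counting. Compared with no-inhibitor control.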
Target sequence in this assay (Q99873 whole entry, looked up): as the sequence (Q99873 whole entry) above

[6] = molecular target: T1, Protein arginine N-methyltransferase 5; assay: Inhibition of HA-tagged recombinant PRMT5 (unknown origin) expressed in HEK293T cells using [3H]SAM and histone H4 (1 to 20) as substrate at 20 uM after 8 mins by P81 filter binding assay; procedure, shortened: as §1
[7] = tested on: HEL; assay: Antiproliferative activity against human HEL cells harboring JAK2 V617F mutant assessed as cell viability at 20 uM measured everyday for 3 days by CellTiter-Glo assay; format: functional, cell-based
Procedure, shortened: (§2)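 RPMI + 10% FBS culture; 1000–1500 cells seeded per well; 20 μM compound or matching DMSO volume added; CellTiter-Glo luminescence read at 0, 24, 48, 72 h after treatment; viability expressed as percent of viable cells relative to DMSO-treated control.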

[8] = tested on: CMY; assay: Antiproliferative activity against human CMY cells harboring trisomy 21 assessed as cell viability at 20 uM measured everyday for 3 days by CellTiter-Glo assay; format: functional, cell-based; procedure, shortened: as §2
[9] = tested on: HL-60; assay: Antiproliferative activity against human HL60 cells with PML-RAR alpha translocation assessed as cell viability at 20 uM measured everyday for 3 days by CellTiter-Glo assay; format: functional, cell-based; procedure, shortened: as §2
[10] = molecular target: T3, Protein arginine N-methyltransferase 1; assay: Uncompetitive inhibition of His6x-tagged recombinant PRMT1 (unknown origin) expressed in Escherichia coli BL21(DE3) using [3H]SAM and histone H4 (1 to 20) as substrate by double reciprocal plot analysis
Procedure, shortened: (§3)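 Radiometric P81 filter-binding kinetics in 50 mM HEPES pH 8.0, 50 mM NaCl, 1 mM EDTA, 0.5 mM DTT, 30 °C; inhibitor at 0, 10, 20, 30, 40 μM; initial velocities with H4-20 varied at 3 μM [3H]SAM, or [3H]SAM varied at 15 μM H4-20; Michaelis–Menten and double-reciprocal analysis giving Kis and Kii.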
Target sequence in this assay (Q99873 whole entry, looked up): as the sequence (Q99873 whole entry) above

[11] = molecular target: T3, Protein arginine N-methyltransferase 1; assay: Inhibition of His6x-tagged recombinant PRMT1 (unknown origin) expressed in Escherichia coli BL21(DE3) using fluorescein-labeled histone H4 (1 to 20) as substrate at 10 to 50 uM after 8 mins by competitive fluorescence anisotropy binding assay
Procedure, shortened: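 0.2 μM fluorescein-labelled H4(1–20) and 2 μM PRMT1 in P81 assay buffer (HEPES pH 8.0); inhibitor titrated in until signal plateaued; anisotropy read at excitation 498 nm, emission 524 nm.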
Target sequence in this assay (Q99873 whole entry, looked up): as the sequence (Q99873 whole entry) above

[12] = tested on: MOLM-13; assay: Antiproliferative activity against human MOLM13 cells with MLL-AF9 translocation assessed as cell viability at 20 uM measured everyday for 3 days by CellTiter-Glo assay; format: functional, cell-based; procedure, shortened: as §2
[13] = organism: Homo sapiens; assay: Antiproliferative activity against human CHRF-288-11 cells harboring trisomy 21 assessed as cell viability at 20 uM measured everyday for 3 days by CellTiter-Glo assay; format: functional, cell-based; procedure, shortened: as §2
[14] = molecular target: T3, Protein arginine N-methyltransferase 1; assay: Inhibition of PRMT1 in human 293T cells assessed as reduction of GFP-ALY methylation by Western blot analysis; format: cell-based
Procedure, shortened: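 GFP-ALY stably expressing 293T cells in DMEM + 10% FBS, treated 15 h with 20 μM compound; lysed on ice in NP-40 buffer; GFP-ALY pulled down on GFP antibody beads; SDS-PAGE and Western blot with ASYM24 methylarginine antibody, equal GFP-ALY loading.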
Target sequence in this assay (Q99873 whole entry, looked up): as the sequence (Q99873 whole entry) above

[15] = tested on: Jurkat; assay: Antiproliferative activity against human Jurkat cells assessed as cell viability at 20 uM measured everyday for 3 days by CellTiter-Glo assay; format: functional, cell-based; procedure, shortened: as §2
[16] = molecular target: T3, Protein arginine N-methyltransferase 1; assay: Competitive inhibition of His6x-tagged recombinant PRMT1 (unknown origin) expressed in Escherichia coli BL21(DE3) using [3H]SAM and histone H4 (1 to 20) as substrate by double reciprocal plot analysis; procedure, shortened: as §3
Target sequence in this assay (Q99873 whole entry, looked up): as the sequence (Q99873 whole entry) above

Compound | IC50 [1] | IC50 [2] | IC50 [3] | IC50 [4] | inhibition [5] | inhibition [6] | also measured
N=C(N)c1ccc(-c2ccc(-c3ccc(C(=N)N)nc3)o2)cc1 | 186 µM | > 400 µM | 7.2 µM | 211 µM |  |  | 
N=C(N)c1ccc(-c2ccc(-c3ccc(C(=N)N)c(F)c3)o2)cc1F |  |  |  |  | Active | Active | 
N=C(N)c1ccc(-c2ccc(-c3ccc(OCCCCCCCCOc4ccc(-c5ccc(-c6ccc(C(=N)N)cc6)o5)cc4)cc3)o2)cc1 |  |  |  |  | > 85% | > 85% | 
N=C(N)c1ccc(-c2ccc(-c3ccc(C(=N)N)cc3)o2)cc1 [FURAMIDINE] | 166 µM | > 400 µM | 9.4 µM | 283 µM | > 75% | 11% | inhibition [7]: inactive; inhibition [8]: Active; inhibition [9]: Active; Kii [10]: 26 µM; inhibition [11]: Active; inhibition [12]: Active; inhibition [13]: Active; inhibition [14]: Active; inhibition [15]: Active; Kis [16]: 2.6 µM
N=C(N)c1ccc(/C=C/c2ccc(C(=N)N)cc2)cc1 [STILBAMIDINE] | 44.1 µM | 400 µM |  | 173 µM |  |  | 
